Broadly, the EC50 is the concentration that produces a half-maximal response.

Data set [1] relates to Panc-1. The data set is described as follows: MTT viability, 48 h. In kind it is cell-based, human. Particulars: read-out: Activity, EC50 Panc-1.
Data set [2] concerns KP02 tumors. As to the kind of experiment: In vivo tumor growth, subcutaneous KP02 tumors in C57BL/6 mice.
Data set [3] has as its system KCKO. The data set is described as follows: MTT viability, 48 h. It is filed as cell-based, mouse. Conditions: read-out: Activity, EC50 KCKO.
Data set [4] has as its system caspase-3 in KP02 cells. The data set is described as follows: Caspase-3 activation. In kind it is cell-based, mouse. Particulars: KP02, 25 μM, 5 hours, relative to vehicle. The gist of the method: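 KP02 cells (DMEM/Ham's F-12 1:1, 10% FBS, 37 °C, 5% CO2) seeded at 1 × 10^4/well 24 h before treatment. Exposed to 25 μM test compound for 5 h, with or without α-tocopherol (100 μM) or Z-DEVD-FMK (1 μM). Caspase-Glo reagent with luminogenic caspase substrate added, shaken 30 s, then 90 min at room temperature. Luminescence read relative to DMSO-treated cells. Triplicates; n ≥ 3 independent experiments, mean ± SEM.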

Data set [5] concerns MIAPaCa-2. The data set is described as follows: MTT viability, 48 h. In kind it is cell-based, human. Particulars: read-out: Activity, EC50 MIAPaCa-2, 48 hr treatment.
The subject of data set [6] is Panc02. The data set is described as follows: MTT viability, 48 h. In kind it is cell-based, mouse. Particulars: read-out: Activity, EC50 Panc02.
For data set [7], the target named is σ1 receptor (Homo sapiens, UniProt Q99720). The data set is described as follows: σ1 binding by flow cytometry in MCF7σ1 cells. Conditions: displacement of σ1 fluorescent compound, 0.1 nmol/L-10 μM. A digest of the protocol:
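MCF7 cells engineered for σ1 (DMEM, 10% FBS) incubated with test compound at 0.1, 1, 10, 100 nmol/L, 1 and 10 μM. Then 100 nmol/L σ1 fluorescent probe added for 75 min at 37 °C, with F390 (10 μM) co-incubated to mask σ2. Cells washed twice with PBS, detached (10 min, 37 °C), pelleted and resuspended in PBS. Fluorescence read by flow cytometry through a 530 nm band-pass filter, 50,000 events per sample.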

In data set [8] the test system is pancreatic cancer cell lines. The data set is described as follows: MTT viability, summary over the panel of pancreatic cancer cell lines. Conditions: 48 h, read-out: Cytotoxic EC50 values in most of the cell lines studied.
Data set [9] relates to AsPC1. As to the kind of experiment: MTT viability, 48 h. It is filed as cell-based, human. Particulars: read-out: Activity, EC50 AsPC1.
Data set [10] is classed as in vivo. Conditions: for PCV: 7 at 750nmol/100μL, 1 and 2 at 1500nmol/100 μL, 2 weeks, n = 3, control 47.5 ± 3; for Necropsy/histology findings (pulmonary metastases, nephropathy) / Mouse weight at necropsy: after 2 weeks daily i.p. treatment; for Mouse weight at necropsy: vehicle 19.5± 0.5; for Treatment-related deaths: 750 nmol/100μL i.p. daily for two weeks.
Data set [11] has as its target P-gp (Homo sapiens, UniProt P08183). As to the kind of experiment: Calcein-AM assay in MDCK-MDR1 cells. It is filed as cell-based. Particulars: n.a. = not active, mean of n ≥ 3 ± SEM.
In data set [12] the test system is KP02 tumor cells. As to the kind of experiment: ROS involvement: MTT viability with antioxidants α-tocopherol or NAC. It is filed as cell-based, mouse. Particulars: KP02, 4 μM compound 48 h; for Rescue of cell death by NAC: 100 μM NAC; for Rescue of cell death by α-tocopherol: 100 μM α-tocopherol 1 hour prior.
The test system of data set [13] is BxPC3. As to the kind of experiment: MTT viability, 48 h. In kind it is cell-based, human. Conditions: read-out: Activity, EC50 BxPC3.
In data set [14] the test system is KP02. The data set is described as follows: MTT viability, 48 h. In kind it is cell-based, mouse. Conditions: read-out: Activity, EC50 KP02.
In data set [15] the test system is mitochondrial superoxide in KP02 cells. The data set is described as follows: Mitochondrial superoxide detection. It is filed as cell-based, mouse. Conditions: KP02, 50 μM, 2 hours, MitoSOX Red. A digest of the protocol:
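KP02 cells seeded in 12-well plates 24 h ahead, then exposed to 50 μM test compound for 2 h at 37 °C, with or without α-tocopherol. Stained with MitoSOX Red (5 μM); after 2 h, washed with PBS, harvested with trypsin/EDTA and washed again. Oxidised dye (emission ~580 nm) read by flow cytometry in FL3 as mean fluorescence intensity. Triplicates.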

In data set [16] the test system is pancreatic cancer cell lines.
The mark [17] stands for this setting: 750 nmol/100μL vehicle i.p. daily for two weeks, vehicle mean 596 mm^3.
[18] abbreviates: 1500 nmol/100μL vehicle i.p. daily for two weeks, vehicle mean 592 mm^3.

Like-named read-outs stand apart in the source and are kept apart here.

Sequence of σ1 receptor (Q99720 whole entry): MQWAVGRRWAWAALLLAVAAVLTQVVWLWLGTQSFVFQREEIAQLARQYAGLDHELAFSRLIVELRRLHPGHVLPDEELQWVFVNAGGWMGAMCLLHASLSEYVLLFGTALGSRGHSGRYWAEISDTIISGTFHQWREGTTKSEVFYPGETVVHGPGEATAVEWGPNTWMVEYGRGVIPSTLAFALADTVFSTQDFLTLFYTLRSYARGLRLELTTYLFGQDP
Sequence of P-gp (P08183 whole entry): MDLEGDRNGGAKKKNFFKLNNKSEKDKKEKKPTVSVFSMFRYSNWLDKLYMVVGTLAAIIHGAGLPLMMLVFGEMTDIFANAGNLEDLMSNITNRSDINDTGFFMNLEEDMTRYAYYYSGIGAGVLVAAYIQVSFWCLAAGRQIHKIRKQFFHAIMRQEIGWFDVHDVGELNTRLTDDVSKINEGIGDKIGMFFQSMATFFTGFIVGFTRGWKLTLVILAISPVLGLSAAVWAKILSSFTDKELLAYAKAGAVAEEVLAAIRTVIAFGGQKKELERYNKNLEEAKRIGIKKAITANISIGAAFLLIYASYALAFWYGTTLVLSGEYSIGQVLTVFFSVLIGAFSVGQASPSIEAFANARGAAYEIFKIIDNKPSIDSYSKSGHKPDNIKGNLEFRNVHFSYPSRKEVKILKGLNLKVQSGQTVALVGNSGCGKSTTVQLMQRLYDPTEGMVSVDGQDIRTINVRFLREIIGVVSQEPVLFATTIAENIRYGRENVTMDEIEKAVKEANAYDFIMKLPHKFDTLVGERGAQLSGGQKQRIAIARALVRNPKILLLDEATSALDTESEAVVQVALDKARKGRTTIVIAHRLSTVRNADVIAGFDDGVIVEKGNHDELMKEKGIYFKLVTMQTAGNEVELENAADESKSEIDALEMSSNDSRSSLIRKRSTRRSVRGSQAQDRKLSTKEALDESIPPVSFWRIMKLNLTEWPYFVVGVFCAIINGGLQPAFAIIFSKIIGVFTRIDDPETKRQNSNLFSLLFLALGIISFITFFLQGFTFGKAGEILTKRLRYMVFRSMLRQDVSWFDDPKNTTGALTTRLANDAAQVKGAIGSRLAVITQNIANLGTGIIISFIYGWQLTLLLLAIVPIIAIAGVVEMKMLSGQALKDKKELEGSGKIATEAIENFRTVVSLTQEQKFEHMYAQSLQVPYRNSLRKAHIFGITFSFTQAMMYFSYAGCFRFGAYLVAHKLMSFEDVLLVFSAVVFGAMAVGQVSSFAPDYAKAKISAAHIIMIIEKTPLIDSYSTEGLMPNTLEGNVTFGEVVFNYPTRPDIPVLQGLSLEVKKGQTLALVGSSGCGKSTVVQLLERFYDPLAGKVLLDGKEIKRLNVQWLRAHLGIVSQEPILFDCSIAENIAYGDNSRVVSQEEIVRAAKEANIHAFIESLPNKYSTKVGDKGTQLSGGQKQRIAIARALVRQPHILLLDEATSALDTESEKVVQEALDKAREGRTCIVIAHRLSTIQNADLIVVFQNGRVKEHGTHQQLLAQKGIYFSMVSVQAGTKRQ

Turning to `CN(C)C(=S)N/N=C1\C(=O)Nc2ccccc21` [Compound 7, (Z)-N,N-Dimethyl-2-(2-oxoindolin-3-ylidene)hydrazinecarbothioamide], the EC50 in data set [1] (Homo sapiens, PANC-1, 48 h) was > 100 µM; in data set [3] (Mus musculus, 48 h) it was 3.14 ± 0.4 µM; in data set [5], 18.3 ± 2.1 µM; in [6] (Mus musculus, Panc02, 48 h), 1.21 ± 0.1 µM; in data set [8], 1.21 to 3.14 µM; in [9] (Homo sapiens, ASPC1, 48 h) it was 2.17 ± 0.3 µM. For the same compound, the EC50 was determined as 2.52 ± 0.5 µM in data set [13] (Homo sapiens, BXPC-3, 48 h) and 2.83 ± 0.6 µM in [14] (Mus musculus, 48 h). Further, the “Mean tumor volume after conclusion of treatment” value (from here on “Mean tumor volume”) in data set [2] (setting [17]) is recorded as 328 mm^3. In addition, in data set [4], the “Increase of caspase-3 activity” value was “did not activate the caspase-3 at all”. In addition, the “Interaction with the σ1 receptor” value in data set [7] is listed as “ruled out”. In [10], this compound came in with a PCV of 42.65 ± 2.85%. The “Necropsy/histology findings (pulmonary metastases, nephropathy)” value (from here on “Necropsy/histology findings”) in [10] was “foci of pulmonary metastases of the implanted tumor and a mild chronic progressive nephropathy”. Further, the “Mouse weight at necropsy” value in [10] is listed as 19.5 ± 0.5 grams. In addition, the “P-gp EC50” value in data set [11] was “completely abolished the interaction with the P-gp”. For the same compound, in [12], the “Rescue of cell death by NAC” value was “even higher levels of cell death”. Besides, in data set [12], the “Rescue of cell death by α-tocopherol” value is reported as “no cells were rescued”.

As to `NC(=S)N/N=C1\C(=O)Nc2ccccc21` [Compound 8, (Z)-2-(2-Oxoindolin-3-ylidene)hydrazinecarbothioamide], the concentration for a half-maximal effect (EC50) in data set [3] (Mus musculus, 48 h) was > 100 µM; in [6] (Mus musculus, Panc02, 48 h), > 100 µM; in data set [9] (Homo sapiens, ASPC1, 48 h), > 100 µM; in data set [13] (Homo sapiens, BXPC-3, 48 h), > 100 µM; in data set [14] (Mus musculus, 48 h) it was > 100 µM. Besides, the “P-gp EC50” value in data set [11] is reported as “completely abolished the interaction with the P-gp”.

On to `COc1cc2c(cc1OC)C(=O)N(CCCCN1C(=O)/C(=N\NC(=S)N(C)C)c3ccccc31)CC2` [Compound 9, (Z)-2-(1-(4-(6,7-Dimethoxy-1-oxo-3,4-dihydroisoquinolin-2(1H)-yl)butyl)-2-oxoindolin-3-ylidene)-N,N-dimethylhydrazinecarbothioamide], for which the EC50 in data set [3] (Mus musculus, 48 h) was found to be 4.51 ± 0.8 µM; in data set [6] (Mus musculus, Panc02, 48 h) it was 2.18 ± 0.3 µM; in [9] (Homo sapiens, ASPC1, 48 h) it was 5.74 ± 0.5 µM; in data set [13] (Homo sapiens, BXPC-3, 48 h) it was 5.93 ± 0.7 µM; in [14] (Mus musculus, 48 h), 5.62 ± 1.1 µM. For the same compound, in [4], the “Increase of caspase-3 activity” value is on record as “did not activate the caspase-3 at all”. Also, the “Rescue of cell death by NAC” value in [12] is “even higher levels of cell death”. Also, the “Rescue of cell death by α-tocopherol” value in [12] was “rescued the pancreatic cancer cells”.

Regarding `CCCCN1CCc2cc(OC)c(OC)cc2C1` [Compound 10, N-Butyl-6,7-dimethoxy-1,2,3,4-tetrahydroisoquinoline], the half-maximal effective concentration (EC50) is > 100 µM in [3] (Mus musculus, 48 h); > 100 µM in [6] (Mus musculus, Panc02, 48 h); > 100 µM in data set [9] (Homo sapiens, ASPC1, 48 h); > 100 µM in data set [13] (Homo sapiens, BXPC-3, 48 h); > 100 µM in data set [14] (Mus musculus, 48 h).

Take `CCCCN1CCN(C2CCCCC2)CC1` [Compound 11, 1-Butyl-4-cyclohexyl-piperazine]: the 50% effective concentration (EC50) was > 100 µM in data set [3] (Mus musculus, 48 h); > 100 µM in data set [6] (Mus musculus, Panc02, 48 h); > 100 µM in [9] (Homo sapiens, ASPC1, 48 h); > 100 µM in data set [13] (Homo sapiens, BXPC-3, 48 h); > 100 µM in [14] (Mus musculus, 48 h). Further, in [11], the “P-gp EC50” value was “complete loss of interaction with P-gp”.

Regarding “(Z)-2-(1-(4-(6,7-Dimethoxy-3,4-dihydroisoquinolin-2(1H)-yl)butyl)-2-oxoindolin-3-ylidene)-N,N-dimethylhydrazinecarbothioamide [Compound 1]”, in data set [15], the “Mitochondrial superoxide production, increase of mean fluorescence intensity” value amounted to 6 fold. Also, the half-maximal effective concentration (EC50) is 14.6 ± 2.1 µM in data set [1] (48 hr treatment, MTT); 6.49 ± 1 µM in [3] (48 hr treatment, MTT); 14.6 ± 2.2 µM in [5]; 1.33 ± 0.2 µM in data set [6] (48 hr treatment, MTT); 2.01 ± 0.6 µM in data set [9] (48 hr treatment, MTT); 1.17 to 14.7 µM in data set [16]. Besides, the 50% effective concentration (EC50) in [13] (48 hr treatment, MTT) is 2.34 ± 0.8 µM; in data set [14] (48 hr treatment, MTT) it was 6.92 ± 0.9 µM. The “Mean tumor volume” value is listed as “statistically similar to vehicle” in [2] (setting [17]) and 205 mm^3 in data set [2] (setting [18]). Moreover, the “Increase of caspase-3 activity” value in data set [4] is on record as “did not activate the caspase-3 at all”. Also, the “Interaction with the σ1 receptor” value in [7] is listed as “ruled out”. Moreover, the Treatment-related deaths result in data set [10] is on record as “without experiencing any treatment-related deaths”. In data set [10], the PCV turned out to be 45.45 ± 4.15%. In data set [10], the “Necropsy/histology findings” value was “not noticed”. In addition, in data set [10], the “Mouse weight at necropsy” value turned out to be 17.5 ± 0.5 grams. Besides, the “Rescue of cell death by α-tocopherol” value in data set [12] is reported as “rescued the pancreatic cancer cells”.

“(Z)-2-[1-[4-(4-Cyclohexylpiperazin-1-yl)butyl]-2-oxoindolin-3-ylidene]-N,N-dimethylhydrazinecarbothioamide [Compound 2]”: in [15], the “Mitochondrial superoxide production, increase of mean fluorescence intensity” value is given as 20 fold. For the same compound, the EC50 was 8.73 ± 0.8 µM in [1] (48 hr treatment, MTT); 6.18 ± 0.3 µM in [3] (48 hr treatment, MTT); 10.8 ± 1.3 µM in [5]; 1.17 ± 0.4 µM in data set [6] (48 hr treatment, MTT); 3.86 ± 0.2 µM in data set [9] (48 hr treatment, MTT); 1.17 to 14.7 µM in data set [16]. Moreover, the 50% effective concentration (EC50) worked out at 6.15 ± 0.6 µM in data set [13] (48 hr treatment, MTT) and 7.32 ± 0.8 µM in data set [14] (48 hr treatment, MTT). The “Mean tumor volume” value is reported as “statistically similar to vehicle” in data set [2] (setting [17]) and 196 mm^3 in data set [2] (setting [18]). The “Increase of caspase-3 activity” value in [4] worked out at 6 fold. Besides, the “Interaction with the σ1 receptor” value in data set [7] is reported as “ruled out”. Moreover, the Treatment-related deaths result in [10] was “without experiencing any treatment-related deaths”. This compound also registered a PCV in [10] of 51 ± 3.8%. The “Necropsy/histology findings” value in [10] is given as “not noticed”. In addition, the “Mouse weight at necropsy” value in data set [10] is listed as 19 ± 1 grams. Besides, the “Rescue of cell death by α-tocopherol” value in data set [12] is “rescued the pancreatic cancer cells”.

These data come from PMC5801006 (European journal of medicinal chemistry, 2017).
